Here are results for five compounds from ChEMBL document CHEMBL1131769, “Orally bioavailable nonpeptide vitronectin receptor antagonists with efficacy in an osteoporosis model” (Bioorg Med Chem Lett, 1999).

Data set [1] has as its target T1, Integrin alpha-V/beta-3 (Homo sapiens, UniProt P05106+P06756). Put plainly: Binding affinity for non-peptide Vitronectin receptor (alpha V beta 3). The data set is classed as protein-complex assay. The method in brief: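 Competitive binding to human αvβ3, with 3H-SK&F 107260 as the displaced radioligand. Ki is the mean of two to three separate experiments.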

The nature of data set [2]: Half-life was determined. The data set is classed as ADME, organism-based. Particulars: rat, in vivo. The method in brief:
(§1)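 Rat pharmacokinetics from plasma concentration–time data in two to three separate animals, by non-compartmental analysis. Oral bioavailability was taken from dose-normalized i.v. and p.o. AUC values.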

Data set [3] deals with Integrin alpha-5/beta-1 (Homo sapiens). Briefly: Binding affinity for alpha 5 beta 1 receptor.
A further data set deals with Rattus norvegicus. Briefly: In vivo inhibitory activity against bone resorption of calcium response determined in thyroidparathyroidectomized rat model at 2.53 mg/kg/hr after 6 hr. The data set is classed as functional. The method in brief: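 Thyroparathyroidectomized rats received compound by continuous i.v. infusion at 2.53 mg/kg/hr. Inhibition of the calcemic response was read after 6 hr.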

The species named for data set [4] is Homo sapiens. Briefly: In vitro inhibitory activity against human platelet aggregation. It is filed as functional. The method in brief:
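Inhibition of ADP-induced aggregation in human platelet-rich plasma.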

The target in the next data set is Integrin alpha-V/beta-5 (Homo sapiens, UniProt P06756+P18084). Briefly: Binding affinity for integrin alpha V beta 5 receptor. The data set is classed as protein-complex assay.
Sequence of Integrin alpha-V/beta-5 (P06756 31-889 limits assumed): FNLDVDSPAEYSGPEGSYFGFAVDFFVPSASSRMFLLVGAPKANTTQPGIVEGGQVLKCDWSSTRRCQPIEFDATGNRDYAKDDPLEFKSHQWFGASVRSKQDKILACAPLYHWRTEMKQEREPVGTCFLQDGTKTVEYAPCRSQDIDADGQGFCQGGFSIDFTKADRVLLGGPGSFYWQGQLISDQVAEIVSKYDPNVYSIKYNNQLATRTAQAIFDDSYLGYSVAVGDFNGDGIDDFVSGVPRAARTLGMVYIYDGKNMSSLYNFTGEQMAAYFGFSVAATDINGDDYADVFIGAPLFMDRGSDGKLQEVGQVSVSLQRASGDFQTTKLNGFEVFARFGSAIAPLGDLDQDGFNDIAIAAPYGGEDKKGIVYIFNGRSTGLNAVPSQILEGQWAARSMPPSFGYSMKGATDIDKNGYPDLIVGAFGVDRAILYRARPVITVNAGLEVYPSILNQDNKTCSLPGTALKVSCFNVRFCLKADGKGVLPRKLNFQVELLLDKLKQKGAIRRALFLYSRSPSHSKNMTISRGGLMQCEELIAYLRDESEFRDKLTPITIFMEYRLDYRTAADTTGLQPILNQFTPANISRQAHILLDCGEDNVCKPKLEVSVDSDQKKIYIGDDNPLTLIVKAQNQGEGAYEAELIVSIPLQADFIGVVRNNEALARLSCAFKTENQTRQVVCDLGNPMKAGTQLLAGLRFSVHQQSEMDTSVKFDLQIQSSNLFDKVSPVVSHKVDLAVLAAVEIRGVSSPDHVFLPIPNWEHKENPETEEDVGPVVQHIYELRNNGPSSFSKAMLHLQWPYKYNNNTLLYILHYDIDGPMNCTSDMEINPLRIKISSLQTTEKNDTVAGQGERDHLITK
Sequence of Integrin alpha-V/beta-5 (P06756 891-1048 limits assumed): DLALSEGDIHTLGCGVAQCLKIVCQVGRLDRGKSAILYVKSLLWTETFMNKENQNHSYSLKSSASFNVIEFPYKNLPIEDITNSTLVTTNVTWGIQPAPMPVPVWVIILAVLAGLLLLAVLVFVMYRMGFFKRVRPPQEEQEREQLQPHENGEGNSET
Sequence of Integrin alpha-V/beta-5 (P18084 24-799 limits assumed): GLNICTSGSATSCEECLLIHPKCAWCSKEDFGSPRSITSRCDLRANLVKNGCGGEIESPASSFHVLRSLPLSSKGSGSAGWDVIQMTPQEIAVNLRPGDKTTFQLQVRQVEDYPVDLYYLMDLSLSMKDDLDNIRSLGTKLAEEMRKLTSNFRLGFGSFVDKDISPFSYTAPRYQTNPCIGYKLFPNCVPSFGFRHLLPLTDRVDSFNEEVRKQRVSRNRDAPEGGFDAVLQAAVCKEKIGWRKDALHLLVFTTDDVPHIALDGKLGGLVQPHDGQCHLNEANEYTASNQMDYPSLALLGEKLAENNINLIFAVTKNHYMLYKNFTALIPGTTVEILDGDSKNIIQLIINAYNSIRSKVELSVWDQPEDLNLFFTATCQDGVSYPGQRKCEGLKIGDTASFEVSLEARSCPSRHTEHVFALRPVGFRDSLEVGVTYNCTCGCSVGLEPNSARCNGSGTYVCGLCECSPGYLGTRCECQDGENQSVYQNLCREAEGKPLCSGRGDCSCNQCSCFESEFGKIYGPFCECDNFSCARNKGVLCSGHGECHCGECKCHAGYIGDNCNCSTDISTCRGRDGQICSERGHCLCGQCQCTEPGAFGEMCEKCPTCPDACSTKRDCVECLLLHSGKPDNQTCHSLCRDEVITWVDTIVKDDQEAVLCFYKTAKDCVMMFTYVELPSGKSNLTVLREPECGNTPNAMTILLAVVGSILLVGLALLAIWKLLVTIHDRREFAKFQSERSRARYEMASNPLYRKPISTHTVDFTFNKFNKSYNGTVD
Data set [5] is filed under the species Homo sapiens. Put plainly: In vitro inhibitory activity determined by human osteoclast resorption assay. It is filed as functional.
Data set [6] can be described thus: Oral bioavailability in rat. Particulars: in vivo. The data set is classed as ADME, organism-based. The method in brief: as §1
Data set [7] addresses Integrin alpha-IIb/beta-3 (Homo sapiens, UniProt P05106+P08514). Put plainly: Binding affinity for alpha IIb beta3 integrin. The data set is classed as protein-complex assay. The method in brief: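 Competitive binding to human αIIbβ3, with 3H-SK&F 107260 as the displaced ligand. Ki is the mean of two to three separate experiments.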
Data set [8] has as its target T1, Integrin alpha-V/beta-3. Briefly: Inhibition of HEK 293 cell adhesion to vitronectin by alpha V beta 3. The data set is classed as cell-based, HEK293. The method in brief:
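Cell-based αvβ3 affinity. HEK 293 cells transfected with human αvβ3 were tested for inhibition of adhesion of purified human vitronectin. IC50 is the mean of two experiments run in triplicate with an internal standard.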

A short description of data set [9]: Plasma clearance of the compound. It is filed as ADME, organism-based. Particulars: rat. The method in brief: as §1

A value given as a limit tells only on which side of the number the result lay.

Sequence of Integrin alpha-IIb/beta-3 (P05106 27-788 limits assumed): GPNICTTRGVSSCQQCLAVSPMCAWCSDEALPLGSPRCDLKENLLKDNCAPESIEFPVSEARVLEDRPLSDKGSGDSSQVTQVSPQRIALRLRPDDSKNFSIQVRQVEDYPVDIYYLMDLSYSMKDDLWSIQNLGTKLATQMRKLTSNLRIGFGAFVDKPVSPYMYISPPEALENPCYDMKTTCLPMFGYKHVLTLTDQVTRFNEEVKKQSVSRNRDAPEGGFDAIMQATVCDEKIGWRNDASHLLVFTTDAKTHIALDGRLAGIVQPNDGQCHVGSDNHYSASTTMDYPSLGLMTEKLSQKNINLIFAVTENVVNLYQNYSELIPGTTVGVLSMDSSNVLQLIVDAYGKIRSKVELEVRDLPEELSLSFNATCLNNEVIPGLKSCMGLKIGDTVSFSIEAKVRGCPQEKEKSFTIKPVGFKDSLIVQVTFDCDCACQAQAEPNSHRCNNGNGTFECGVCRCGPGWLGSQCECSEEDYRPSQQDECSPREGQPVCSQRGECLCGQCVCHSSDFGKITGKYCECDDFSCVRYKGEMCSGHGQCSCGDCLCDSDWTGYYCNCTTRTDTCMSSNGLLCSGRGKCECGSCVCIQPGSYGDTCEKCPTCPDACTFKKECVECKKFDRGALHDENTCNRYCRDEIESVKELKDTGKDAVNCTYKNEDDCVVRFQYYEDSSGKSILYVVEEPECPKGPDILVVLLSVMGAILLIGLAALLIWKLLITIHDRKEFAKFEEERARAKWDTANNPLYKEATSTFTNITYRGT
Sequence of Integrin alpha-IIb/beta-3 (P08514 32-887 limits assumed): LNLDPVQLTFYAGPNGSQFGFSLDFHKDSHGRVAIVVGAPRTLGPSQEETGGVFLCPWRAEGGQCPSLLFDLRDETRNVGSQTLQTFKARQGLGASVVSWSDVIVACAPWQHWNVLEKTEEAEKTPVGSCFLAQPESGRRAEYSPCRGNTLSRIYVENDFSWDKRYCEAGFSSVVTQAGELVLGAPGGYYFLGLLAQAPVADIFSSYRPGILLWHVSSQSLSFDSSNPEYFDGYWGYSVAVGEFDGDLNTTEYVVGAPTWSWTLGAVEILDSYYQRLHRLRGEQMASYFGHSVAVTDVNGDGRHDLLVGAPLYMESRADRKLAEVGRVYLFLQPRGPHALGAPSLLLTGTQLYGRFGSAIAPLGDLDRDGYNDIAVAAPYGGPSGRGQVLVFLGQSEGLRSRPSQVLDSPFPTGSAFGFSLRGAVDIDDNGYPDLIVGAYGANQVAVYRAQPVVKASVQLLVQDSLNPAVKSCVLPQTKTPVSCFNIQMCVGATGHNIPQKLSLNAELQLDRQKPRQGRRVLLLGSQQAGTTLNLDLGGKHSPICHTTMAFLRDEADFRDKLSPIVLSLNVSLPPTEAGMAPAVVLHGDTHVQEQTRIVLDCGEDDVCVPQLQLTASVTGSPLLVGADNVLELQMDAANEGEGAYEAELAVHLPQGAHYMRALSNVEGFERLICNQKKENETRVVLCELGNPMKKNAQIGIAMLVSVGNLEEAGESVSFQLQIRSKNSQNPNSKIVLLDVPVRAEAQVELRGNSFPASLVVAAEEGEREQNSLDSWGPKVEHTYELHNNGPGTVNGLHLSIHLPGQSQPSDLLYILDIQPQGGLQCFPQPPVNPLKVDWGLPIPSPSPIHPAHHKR
Sequence of Integrin alpha-IIb/beta-3 (P08514 891-1039 limits assumed): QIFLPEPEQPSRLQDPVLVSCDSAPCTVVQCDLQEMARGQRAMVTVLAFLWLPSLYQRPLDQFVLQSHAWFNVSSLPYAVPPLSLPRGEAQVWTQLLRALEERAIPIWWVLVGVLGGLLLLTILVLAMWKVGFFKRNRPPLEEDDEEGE
T1 sequence (P05106 27-788 limits assumed): as the sequence (P05106 27-788 limits assumed) above
T1 sequence (P06756 31-889 limits assumed): as the sequence (P06756 31-889 limits assumed) above
T1 sequence (P06756 891-1048 limits assumed): as the sequence (P06756 891-1048 limits assumed) above

Usually Ki stands for the equilibrium dissociation constant of an inhibitor or competing ligand from its target. By half-life is commonly meant the time in which the quantity being followed falls by half. A lower half-life goes with fast loss. For orientation: inhibition in vivo means the change of the read-out against control, counted positive when it falls. One may read the IC50 as the point on the concentration scale where inhibition reaches its midpoint. What is called bioavailability is dose-corrected exposure relative to a reference, in per cent. High values mean much systemic uptake, low ones little systemic uptake. The clearance is the rate of elimination divided by the concentration. Read a high clearance as a high capacity for elimination. Turning to `O=C(O)C[C@@H]1Cc2ccc(OCCCNc3ccccn3)cc2Cc2ccccc21`, the Ki on Integrin alpha-V/beta-3 [1] was 0.004 µM; in data set [3] it was 18 µM; at Integrin alpha-V/beta-5 it was 0.0013 µM; in [7] it was 9 µM. The same compound had a half-life in data set [2] of 3.02 h. In addition, the inhibition in vivo at 2.53 mg/kg/hr in the data set on Rattus norvegicus was determined as 85%. In addition, the concentration for half-maximal inhibition (IC50) is over 200 µM in the data set listed under Homo sapiens [4], 0.048 µM in the data set listed under Homo sapiens [5] and 0.06 µM against Integrin alpha-V/beta-3 [8]. In data set [6], this compound returned a bioavailability of 100%. The compound also displayed a clearance in [9] of 0.18 L/h/kg.

Turning to `CN(Cc1nc2ccccc2[nH]1)C(=O)c1ccc2c(c1)Cc1ccccc1C(CC(=O)O)C2` (stereo not given), the figures for the Ki (on Integrin alpha-V/beta-3 [1]; in data set [7]) were 0.023 µM and over 50 µM, respectively. At Integrin alpha-V/beta-3 [8], this compound showed a 50% inhibitory concentration (IC50) of 1.8 µM.

For `O=C(O)CC1Cc2ccc(OCCCNc3ccccn3)cc2Cc2ccccc21` (stereo not given), the results for the Ki (on Integrin alpha-V/beta-3 [1]; in [7]) were 0.008 µM and 30 µM, respectively. This compound also showed an IC50 against Integrin alpha-V/beta-3 [8] of 0.065 µM.

In data set [2], `CN(Cc1nc2ccccc2[nH]1)C(=O)c1ccc2c(c1)CN(C)C(=O)[C@H](CC(=O)O)N2` returned a half-life of 0.15 h. This compound also returned a bioavailability in data set [6] of 3%.

On to `O=C(O)C[C@H]1Cc2ccc(OCCCNc3ccccn3)cc2Cc2ccccc21`, for which the Ki at Integrin alpha-V/beta-3 [1] is 0.55 µM.
